TAG inh: triacylglycerol accumulation inhibition; H9c2 cells, Nile Red lipid (TAG) fluorescence; cells loaded with 200 µM oleic acid; inhibition, % at 12.5 µM; actives 0.66% (n = 230,000);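 active means pattern-corrected inhibition of lipid staining of at least 50% with the nuclear-stain viability signal not falling by more than 50%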
A1 inh: inhibitors of the anti-apoptotic protein A1, read as caspase activation. MEF A1-2A-BIM cells, Caspase-Glo 3/7 luminescence, 3 h; percent of clofoctol response, vehicle zero. caspase activation, % (no concentration beside the values). actives 0.066% (n = 330,000);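 active means over half of replicate activation scores above 10%, or exactly half above 10 with the replicate mean above 10; inconclusive means replicate mean below 10 yet half the replicates above 10; inactive means over half of replicates below 10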
T cruzi inh: T. cruzi replication inhibition | T. cruzi beta-gal in NIH3T3, luminescence, 90 h | inhibition, % (no concentration beside the values) | actives 1.4% (n = 300,000) | AID 1885;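 active means mean inhibition across valid replicates above about 55%, limit read from the data; inconclusive means mean below that limit but half or more replicates reach it; inactive means mean below it, under half of replicates reach it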;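 further: signal also drops with host cell toxicity which is not excluded here; higher percent means less beta-gal luminescence so fewer parasites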
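System: Mouse NIH/3T3 fibroblasts infected with β-gal-expressing T. cruzi Tulahuen C4 | Quantity: NIH/3T3 cells, 5,000 per well | Reagent: 5000 reporter trypomastigotes per well | Dosing: Compound pinned at 50 nL/well, DMSO | Schedule: 3 h host attachment, then at least 90 h co-culture | Detection: GalScreen luminescence, 60 min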
Calb FLC: C. albicans growth modulation with fluconazole | C. albicans CaCi-2 + fluconazole, Alamar Blue growth, 48 h | growth inhibition, % (no concentration beside the values) | actives 0.57% (n = 300,000) | AID 1979;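 active means growth inhibition above about 58% in most replicates, limit read from the data, passing the limit was not always enough; inconclusive means exactly half the replicates above a set limit; inactive means most replicates below a set limit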;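 further: all wells also contain fluconazole at 8 µg/ml as a sub-toxic cotreatment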
CSC inhib: cancer stem cell inhibition; cancer stem cell-like cells viability, luminescence; inhibition, % at 7.5 µM; actives 1.1% (n = 300,000); AID 2717; in the data active means inhibition above about 75%; inconclusive means no clear call, values can overlap the other calls; tested in HMLE shEcad cells
Beta cell apopt: beta cell apoptosis inhibition | INS-1E cytokine-induced death, ATP luminescence, 48 h; percent of positive-control rescue, neutral wells zero | protection from apoptosis, % (no concentration beside the values) | actives 0.8% (n = 300,000) | AID 435005;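 active means Every replicate reaches about 75%, or at least half do and their mean reaches it too, limit read from the data; inconclusive means At least half of replicates reach the limit but their mean does not; inactive means Under half of replicates reach the limit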;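 further: higher means more ATP so stronger rescue from cytokine killing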
TAG conf: confirmation of triacylglycerol accumulation inhibitors. AID 651629. inhibition, % at 12.5 µM. H9c2 lipid accumulation, Nile Red fluorescence; cells loaded with 200 µM oleic acid. shares compounds with TAG inh. actives 71% (n = 990);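 active means mean inhibition across replicates of 40% or more; inactive means mean inhibition below 40%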
Each line names hits and unclear results; the compound was inactive in the other large screens (follow-up assays come after a bar, where shown). Hits are enriched below; roughly 3.1% of the tested compounds scored in any of these assays.

COc1ccccc1CCC(=O)Nc1ccc2c(c1)c(=O)n(C)n2Cc1ccc(F)cc1	none (no result: A1 inh, T cruzi inh, Calb FLC, CSC inhib, Beta cell apopt)
O=C1N[C@@H](Cc2ccccc2)COC(=O)[C@@H](Cc2ccc(F)cc2)CC/C=C/C[C@@H]1CC(=O)N(CCO)Cc1ccccc1	TAG inh 55.0 (no result: T cruzi inh, Calb FLC, CSC inhib) | TAG conf 43.7
CC(=O)Nc1sc2c(c1C#N)CCCC2	none
CC(C)c1ccc2c(c1)C(c1ccc(N3CCOCC3)cc1)=NNC(c1cccs1)=N2	TAG inh 52, T cruzi inh inconclusive | TAG conf inactive
CCCSc1nc(SCC(=O)NCc2ccccc2)c2c3c(sc2n1)COC(C)(CC)C3 (stereo not given)	TAG inh 63.1 | TAG conf 47.8
O=C(NCCS(=O)(=O)N1CCN(c2ccccc2)CC1)C1CCCCC1	none (no result: A1 inh, T cruzi inh, Calb FLC, CSC inhib, Beta cell apopt)
CN(Cc1ccccc1)C(=O)c1cccc(NC(=O)Cc2cccc([N+](=O)[O-])c2)c1	none (no result: T cruzi inh, Calb FLC)
O=C(Nc1ccccc1)c1nc[nH]c1C(=O)NCCCCCCNC(=O)c1[nH]cnc1C(=O)Nc1ccccc1	TAG inh 65.2 (no result: T cruzi inh, Calb FLC, CSC inhib) | TAG conf 72.8
COc1cc(/C=C2/NC(=O)N(Cc3ccccc3F)C2=O)ccc1O	TAG inh 59 | TAG conf 63
COc1ccccc1C(=O)N/C(=C\c1cn(S(=O)(=O)N(C)C)c2ccccc12)C(=O)N1CCN(C)CC1	none (no result: A1 inh, T cruzi inh, Calb FLC, CSC inhib, Beta cell apopt)
O=C(NCCc1ccccn1)c1ccc(OC2CCN(Cc3ccccn3)CC2)cc1	none (no result: TAG inh)
COC(=O)c1ccc(NC(=O)COc2ccc(C3C(C#N)=C(N)Oc4c3ccc3ccccc43)cc2OC)cc1 (stereo not given)	TAG inh 50.4 | TAG conf inactive
COc1ccc(NS(=O)(=O)c2cccc(C(=O)N3CCN(C/C=C/c4ccccc4)CC3)c2)cc1	none (no result: A1 inh, T cruzi inh, Calb FLC, CSC inhib, Beta cell apopt)
COc1cc(NC(=O)C23CC4CC(C2)CC(n2cnc([N+](=O)[O-])n2)(C4)C3)cc(OC)c1	none (no result: TAG inh)
O=C(/C=C/c1ccc(OCCCF)cc1)NCc1ccc(Cl)c(Cl)c1	TAG inh 62.4 | TAG conf 51.8
CCOc1ccc(NC(=O)Cn2nnc(-c3ccccc3NC(=O)C3CC3)n2)cc1	TAG inh 72 | TAG conf inactive
COc1ccc(CC(=O)Nc2ccc(-c3noc(-c4cccc(OC)c4)n3)cc2)cc1	none
CCc1nc(C)c(C(=O)N2CCCC(C(=O)Nc3cccc(-c4cccc(C)c4)c3)C2)o1 (stereo not given)	TAG inh 50 | TAG conf 47
Cc1cccc(N2CCN(C(=O)c3c(-c4ccccc4Cl)noc3C)CC2)c1C	TAG inh 71 | TAG conf 66
Nc1c(C(=O)NC2CCCC2)c2nc3ccccc3nc2n1/N=C/c1cccnc1	TAG inh 68.5 | TAG conf 72.5
Cc1cccc2cc(C#N)c(SCC(=O)NNC(=O)Cc3ccccc3)nc12	TAG inh 71 | TAG conf 98
CC(=O)c1ccc(Oc2cc(-c3ccccc3)nc(-c3ccccc3)n2)cc1	none (no result: TAG inh)
CCOc1cccc(C2C(C(=O)c3ccc(C)o3)=C(O)C(=O)N2Cc2ccccc2)c1 (stereo not given)	none (no result: A1 inh, CSC inhib, Beta cell apopt)
CC(C)C[C@@H](CN1CCCC1CN1C(=S)NC[C@@H]1Cc1ccc(O)cc1)N1C[C@H](Cc2ccccc2)N(CC2CCCCC2)C1=S (stereo not given in full)	TAG inh 53 (no result: A1 inh, T cruzi inh, Calb FLC, CSC inhib, Beta cell apopt) | TAG conf 73
Cc1ccc(-c2csc(NC(=O)CSc3nc4ccccc4c(=O)n3CCCN(C)C)n2)cc1	TAG inh 70 | TAG conf 83
CC[C@H](C)[C@@H](NC(=O)O[C@@H]1C(=O)c2cc(OC)ccc2O[C@H]1c1ccc(OC)c(Br)c1)C(=O)OC	none (no result: T cruzi inh, Calb FLC)
COc1ccc(OC)c(NC(=O)COC(=O)[C@H](Cc2ccccc2)NC(=O)c2ccco2)c1	none (no result: T cruzi inh, Calb FLC)
CCCc1cc(C(=O)N/N=C/c2ccc(CC)s2)c2ccccc2n1	TAG inh 56.1 (no result: CSC inhib) | TAG conf 60.9
Nc1c(C(=O)NCc2ccccc2)sc2nc(N3CCOCC3)c3c(c12)CCCC3	TAG inh 54.5 | TAG conf 41.6
COC(=O)C1=C(c2ccc(OC)cc2)OC(=O)C1(C)C	TAG inh 60 | TAG conf inactive
